In ChEMBL document CHEMBL1671641, “1,5-benzodiazepines, a novel class of hepatitis C virus polymerase nonnucleoside inhibitors” (Antimicrob Agents Chemother, 2008):

Columns and labels:
Hepatitis C virus [1] = test: Inhibition of Hepatitis C virus 1b J4 recombinant NS5B Cdelta 21 RNA dependent RNA polymerase overexpressed in Escherichia coli BL21 (DE3); parameters: species or system Hepatitis C virus subtype 1b
Hepatitis C virus [2] = test: Antiviral activity against Hepatitis C virus 1b infected in human HuH7 cells assessed as inhibition of viral replication after 3 days by luciferase reporter assay; format: functional, organism-based, Hepacivirus hominis, genotype 1b, Huh-7
Method in brief: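 HCV 1b subgenomic luciferase reporter replicon (clone ET) cells, 2,500 per well, were exposed to a nine-point 1/4 dilution series for 3 days. Replication was read as luciferase activity. Values are means ± SD from 2 to 23 independent experiments run in quadruplicate.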

[3] = Cytotoxicity against LTR-Luc transfected human MT4 cells […] after 3 days by ATPLite assay; format: cell-based
[4] = Cytotoxicity against CMV-Luc transfected human HuH7 cells after 5 days; format: cell-based, Huh-7; conditions: CMV-Luc transfected HuH7 cells
Hepatitis C virus [5] = test: Ratio of EC50 for Hepatitis C virus 796 infected in HuH7 cells to EC50 for Hepatitis C virus 796 harboring NNI C316Y mutant site in NS5B infected in HuH7 cells; format: functional, Hepacivirus hominis, Huh-7
Method in brief: (§1)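 NS5B NNI-site mutations were introduced into the genotype 1b ET subgenomic luciferase replicon by site-directed mutagenesis. RNA was made by in vitro transcription and tested in a transient-replication assay.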

Hepatitis C virus [6] = test: Ratio of EC50 for Hepatitis C virus 796 infected in HuH7 cells to EC50 for Hepatitis C virus 796 harboring NNI Y448A mutant site in NS5B infected in HuH7 cells; format: functional, Hepacivirus hominis, Huh-7; method in brief: as §1
Hepatitis C virus [7] = test: Ratio of EC50 for Hepatitis C virus 796 infected in HuH7 cells to EC50 for Hepatitis C virus 796 harboring NNI M414Q mutant site in NS5B infected in HuH7 cells; format: functional, Hepacivirus hominis, Huh-7; method in brief: as §1
Hepatitis C virus [8] = test: Ratio of EC50 for Hepatitis C virus 796 infected in HuH7 cells to EC50 for Hepatitis C virus 796 harboring NNI M423T mutant site in NS5B infected in HuH7 cells; format: functional, Hepacivirus hominis, Huh-7; method in brief: as §1
Hepatitis C virus [9] = test: Ratio of EC50 for Hepatitis C virus 796 infected in HuH7 cells to EC50 for Hepatitis C virus 796 harboring NNI H95R mutant site in NS5B infected in HuH7 cells; format: functional, Hepacivirus hominis, Huh-7; method in brief: as §1
Hepatitis C virus [10] = test: Ratio of EC50 for Hepatitis C virus 796 infected in HuH7 cells to EC50 for Hepatitis C virus 796 harboring NNI P495L mutant site in NS5B infected in HuH7 cells; format: functional, Hepacivirus hominis, Huh-7; method in brief: as §1

## CC(=O)N1c2ccccc2NC2=C(C(=O)CC(C)(C)C2)C1c1ccc(OCc2ccccc2)cc1 (stereo in doubt; 3)
Hepatitis C virus [1]
  IC50: 3 µM
Hepatitis C virus [2]; huh-7
  EC50: 5.8 µM
[3]
  CC50 at 72 h: 32 µM
[4]
  CC50 at 120 h: 32 µM

## CC(=O)N1c2ccccc2NC2=C(C(=O)CC(C)(C)C2)C1c1ccc(OCc2ccccc2)c(Cl)c1 (stereo in doubt; 4)
Hepatitis C virus [2]; huh-7
  EC50: 2.2 µM
[3]
  CC50 at 72 h: 22.1 µM
[4]
  CC50 at 120 h: 40.2 µM

## CC(=O)N1c2ccccc2NC2=C(C(=O)CC(C)(C)C2)C1c1ccc(OCc2ccccc2)cc1Cl (stereo in doubt; 5)
[3]
  CC50 at 72 h: 16.7 µM
[4]
  CC50 at 120 h: 35.5 µM

## CC(=O)N1c2cccc(O)c2NC2=C(C(=O)CC(C)(C)C2)C1c1ccc(OCc2ccccc2)cc1Cl (stereo in doubt; 7)
Hepatitis C virus [2]; Hepatitis C virus, genotype 1b, Huh-7, 72 h
  EC50: 1.43 µM
[3]
  CC50 at 72 h: 17.8 µM
[4]
  CC50 at 120 h: 13.4 µM

## CC(C)C[C@@]1(C(=O)O)C[C@H](C#N)[C@H](c2nccs2)N1C(=O)c1ccc(C(C)(C)C)cc1 [ACYL PYRROLIDINE]
Hepatitis C virus [5]
  fold change (FC): 10
Hepatitis C virus [6]
  fold change (FC): 10
Hepatitis C virus [7]
  fold change (FC): 10
Hepatitis C virus [8]
  fold change (FC): 10
Hepatitis C virus [9]
  fold change (FC): 10
Hepatitis C virus [10]
  fold change (FC): 10

## c1ccc2occc2c1 [BENZOFURAN]
Hepatitis C virus [5]
  fold change (FC): 10
Hepatitis C virus [6]
  fold change (FC): 10
Hepatitis C virus [7]
  fold change (FC): 10
Hepatitis C virus [8]
  fold change (FC): 10
Hepatitis C virus [9]
  fold change (FC): 10
Hepatitis C virus [10]
  fold change (FC): 10

## c1ccc2[nH]ccc2c1 [INDOLE]
Hepatitis C virus [5]
  fold change (FC): 10
Hepatitis C virus [6]
  fold change (FC): 10
Hepatitis C virus [7]
  fold change (FC): 10
Hepatitis C virus [8]
  fold change (FC): 10
Hepatitis C virus [9]
  fold change (FC): 10
Hepatitis C virus [10]
  fold change (FC): 10
